Reference: ChEMBL document CHEMBL1157857, “Synthesis and antimicrobial of new anthraquinone derivatives incorporating pyrazole moiety” (2010)

Columns and labels:
Format in all cases: functional
Alternaria solani = assay: Antifungal activity against Alternaria solani at 2 mg/ml after 7 days by agar diffusion method; details: 168 h, read-out: DIZ
How it was run: (§1)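 Fungi tested on potato dextrose agar, incubated seven days; diameter of inhibition zone recorded as activity measure. Three plates per compound as replicates. DMSO without test compound served as control for each organism. Reference drugs (ampicillin, chloramphenicol, cloxacillin) used at 2 mg/mL.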

[1] = test system: Staphylococcus epidermidis; assay: Antibacterial activity against Staphylococcus epidermidis at 2 mg/ml after 24 hrs by agar diffusion method; details: read-out: DIZ
How it was run: (§2)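 Bacteria grown on nutrient agar, incubated 24 h; inhibition zone diameter measured as activity read-out. Three replicate plates per compound. DMSO-only control included for each organism. Ampicillin, chloramphenicol and cloxacillin used at 2 mg/mL as reference drugs.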

Pseudomonas aeruginosa = assay: Antibacterial activity against Pseudomonas aeruginosa at 2 mg/ml after 24 hrs by agar diffusion method; details: read-out: DIZ; how it was run: as §2
Fusarium solani = assay: Antifungal activity against Fusarium solani at 2 mg/ml after 7 days by agar diffusion method; details: 168 h, read-out: DIZ; how it was run: as §1

`O=C1c2ccccc2C(=O)c2cc(-n3cnc4n[nH]c(Nc5ccccc5)c4c3=O)ccc21` showed a zone of inhibition at 2000 µg/mL (Alternaria solani) of 11 mm, a zone of inhibition at 2000 µg/mL [1] of 15 mm and a zone of inhibition at 2000 µg/mL (Pseudomonas aeruginosa) of 20 mm.
For `Cc1cc(C)n2nc(Nc3ccccc3)c(C(=O)Nc3ccc4c(c3)C(=O)c3ccccc3C4=O)c2n1`, the zone of inhibition at 2000 µg/mL (Alternaria solani) was 14 mm, the zone of inhibition at 2000 µg/mL [1] was 20 mm and the zone of inhibition at 2000 µg/mL (Pseudomonas aeruginosa) was 17 mm. It also gave a zone of inhibition at 2000 µg/mL (Fusarium solani) of 13 mm.
For `Cc1ccc(C)n1-c1n[nH]c(Nc2ccccc2)c1C(=O)Nc1ccc2c(c1)C(=O)c1ccccc1C2=O`, the zone of inhibition at 2000 µg/mL [1] was 19 mm and the zone of inhibition at 2000 µg/mL (Pseudomonas aeruginosa) was 16 mm.
Work on `Nc1n[nH]c(Nc2ccccc2)c1C(=O)Nc1ccc2c(c1)C(=O)c1ccccc1C2=O` yielded a zone of inhibition at 2000 µg/mL (Alternaria solani) of 14 mm, a zone of inhibition at 2000 µg/mL [1] of 11 mm and a zone of inhibition at 2000 µg/mL (Pseudomonas aeruginosa) of 14 mm. It also gave a zone of inhibition at 2000 µg/mL (Fusarium solani) of 16 mm.
`CN(C)/C=C(\C#N)C(=O)Nc1ccc2c(c1)C(=O)c1ccccc1C2=O` gave a zone of inhibition at 2000 µg/mL (Pseudomonas aeruginosa) of 14 mm and a zone of inhibition at 2000 µg/mL (Fusarium solani) of 12 mm.
`Nc1n[nH]cc1C(=O)Nc1ccc2c(c1)C(=O)c1ccccc1C2=O` showed a zone of inhibition at 2000 µg/mL (Alternaria solani) of 17 mm, a zone of inhibition at 2000 µg/mL [1] of 22 mm and a zone of inhibition at 2000 µg/mL (Pseudomonas aeruginosa) of 16 mm. It also gave a zone of inhibition at 2000 µg/mL (Fusarium solani) of 16 mm.
Work on `Cc1cc(C)c2c(N/N=C(/C#N)C(=O)Nc3ccc4c(c3)C(=O)c3ccccc3C4=O)n[nH]c2n1` yielded a zone of inhibition at 2000 µg/mL (Alternaria solani) of 18 mm, a zone of inhibition at 2000 µg/mL [1] of 19 mm and a zone of inhibition at 2000 µg/mL (Pseudomonas aeruginosa) of 27 mm. For the same molecule, the zone of inhibition at 2000 µg/mL (Fusarium solani) was 13 mm.
`Cc1cc(C)c2c(n1)nn1c(N)c(C(=O)Nc3ccc4c(c3)C(=O)c3ccccc3C4=O)nnc21` was tested, and the zone of inhibition at 2000 µg/mL (Alternaria solani) was 19 mm, the zone of inhibition at 2000 µg/mL [1] was 14 mm and the zone of inhibition at 2000 µg/mL (Pseudomonas aeruginosa) was 21 mm. The zone of inhibition at 2000 µg/mL (Fusarium solani) was 17 mm.
Work on `Cc1c(N/C(Nc2ccccc2)=C(\C#N)C(=O)Nc2ccc3c(c2)C(=O)c2ccccc2C3=O)c(=O)n(-c2ccccc2)n1C` yielded a zone of inhibition at 2000 µg/mL (Alternaria solani) of 21 mm, a zone of inhibition at 2000 µg/mL [1] of 24 mm and a zone of inhibition at 2000 µg/mL (Pseudomonas aeruginosa) of 22 mm. It also gave a zone of inhibition at 2000 µg/mL (Fusarium solani) of 16 mm.
Molecule `Cc1nn(-c2ccccc2)c2c1cnc1c(C(=O)Nc3ccc4c(c3)C(=O)c3ccccc3C4=O)c(Nc3ccccc3)nn12` has a zone of inhibition at 2000 µg/mL [1] of 17 mm, a zone of inhibition at 2000 µg/mL (Pseudomonas aeruginosa) of 19 mm and a zone of inhibition at 2000 µg/mL (Fusarium solani) of 14 mm.
For `O=C1c2ccccc2C(=O)c2cc(NC(=O)c3c(Nc4ccccc4)nn4c5c(cnc34)CCc3ccccc3-5)ccc21`, the zone of inhibition at 2000 µg/mL (Alternaria solani) was 22 mm, the zone of inhibition at 2000 µg/mL [1] was 25 mm and the zone of inhibition at 2000 µg/mL (Pseudomonas aeruginosa) was 20 mm. For the same molecule, the zone of inhibition at 2000 µg/mL (Fusarium solani) was 14 mm.
Work on `COc1ccc(-c2ccnc3c(C(=O)Nc4ccc5c(c4)C(=O)c4ccccc4C5=O)c(Nc4ccccc4)nn23)cc1` yielded a zone of inhibition at 2000 µg/mL (Alternaria solani) of 17 mm, a zone of inhibition at 2000 µg/mL [1] of 21 mm and a zone of inhibition at 2000 µg/mL (Pseudomonas aeruginosa) of 20 mm. It also gave a zone of inhibition at 2000 µg/mL (Fusarium solani) of 15 mm.
Molecule `CS/C(Nc1ccccc1)=C(\C#N)C(=O)Nc1ccc2c(c1)C(=O)c1ccccc1C2=O` has a zone of inhibition at 2000 µg/mL (Alternaria solani) of 12 mm, a zone of inhibition at 2000 µg/mL [1] of 12 mm and a zone of inhibition at 2000 µg/mL (Pseudomonas aeruginosa) of 13 mm.
`CC1(C)S[C@@H]2[C@H](NC(=O)[C@H](N)c3ccccc3)C(=O)N2[C@H]1C(=O)O` [AMPICILLIN] gave a zone of inhibition at 2000 µg/mL (Alternaria solani) of 19 mm, a zone of inhibition at 2000 µg/mL [1] of 19 mm and a zone of inhibition at 2000 µg/mL (Pseudomonas aeruginosa) of 21 mm. The zone of inhibition at 2000 µg/mL (Fusarium solani) was 17 mm.
Work on `O=C(N[C@H](CO)[C@H](O)c1ccc([N+](=O)[O-])cc1)C(Cl)Cl` [CHLORAMPHENICOL] yielded a zone of inhibition at 2000 µg/mL (Alternaria solani) of 18 mm, a zone of inhibition at 2000 µg/mL [1] of 27 mm and a zone of inhibition at 2000 µg/mL (Pseudomonas aeruginosa) of 24 mm. The zone of inhibition at 2000 µg/mL (Fusarium solani) was 17 mm.
Molecule `Cc1onc(-c2ccccc2Cl)c1C(=O)N[C@@H]1C(=O)N2[C@@H]1SC(C)(C)[C@@H]2C(=O)O` [CLOXACILLIN] has a zone of inhibition at 2000 µg/mL (Alternaria solani) of 20 mm, a zone of inhibition at 2000 µg/mL [1] of 22 mm and a zone of inhibition at 2000 µg/mL (Pseudomonas aeruginosa) of 30 mm. It also gave a zone of inhibition at 2000 µg/mL (Fusarium solani) of 22 mm.
